Measured values from ChEMBL document CHEMBL1795216, “Synthesis and biological evaluations of novel apocynin analogues” (Eur J Med Chem, 2011).
Calls of active or inactive are those of the source. The calls are words filed in the database; no cut-off is given here.

Legend:
Type in all cases: functional, cell-based
RAW264.7 [1] = experiment: Protection against LPS-induced cytotoxicity in mouse RAW264.7 cells assessed as cell viability at 0.1 to 100 uM pretreated for 1 hr before LPS challenge measured after 24 hrs by MTT assay
Outline: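 RAW 264.7 cells seeded at 10⁴/well in 96-well plates and grown 24 h at 37 °C, 5% CO2. Pretreated with compounds at […] for 1 h, washed, then exposed to LPS for 24 h. MTT 0.5 mg/ml added for 4 h, formazan dissolved in DMSO, absorbance read at 570 nm.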

RAW264.7 [2] = experiment: Inhibition of LPS-induced P67phox protein expression in mouse RAW264.7 cells up to 10 uM pretreated for 1 hr before LPS challenge by Western blot analysis
Outline: (§1)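 RAW 264.7 cells pretreated 1 h with compound at […], then stimulated with LPS […] for 24 h. Cytoplasmic extracts run on 12% SDS gel and transferred to PVDF. Membranes blocked in 5% nonfat milk/TBS, probed overnight at 4 °C with mouse anti-p67phox and β-actin (1:2000). HRP anti-mouse secondary 1 h at room temperature, ECL detection.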

RAW264.7 [3] = experiment: Antioxidant activity in lipopolysaccharide-stimulated mouse RAW264.7 cells assessed as decrease in ROS level at 0.1 to 10 uM using DCFH-DA by fluorescence assay
Outline: (§2)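 RAW 264.7 cells (DMEM, 10% FBS, penicillin-streptomycin) seeded for 24 h, then treated with compounds at […] with or without LPS […]. Loaded with […] DCFH-DA for 20 min at 37 °C in 5% CO2, washed three times with PBS. Fluorescence read at ex488/em525 by laser scanning microscopy and quantified on a microplate reader.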

RAW264.7 [4] = experiment: Inhibition of LPS-induced P67phox protein expression in mouse RAW264.7 cells compound pretreated for 1 hr before LPS challenge by Western blot analysis; outline: as §1
RAW264.7 [5] = experiment: Antioxidant activity in lipopolysaccharide-stimulated mouse RAW264.7 cells assessed as decrease in ROS level using DCFH-DA by fluorescence assay; outline: as §2

SMILES | Activity (RAW264.7 [1]) | inhibition (RAW264.7 [2]) | Activity (RAW264.7 [3]) | inhibition (RAW264.7 [4]) | Activity (RAW264.7 [5])
COc1cc(C(C)=O)ccc1O | inactive | inactive | inactive |  | 
COc1cc(C(C)=O)cc(/C=[N+](\[O-])C(C)(C)C)c1O |  | inactive | inactive |  | 
COc1cc(C(C)=O)cc(CNc2cc(C(C)=O)cc(OC)c2O)c1O | Active |  |  | Dose-dependent effect | Dose-dependent effect
COc1cc(C(C)=O)cc(NC(=O)CCCC[C@@H]2CCSS2)c1O | Active |  |  | Dose-dependent effect | Dose-dependent effect
